SMILES strings stand for the structures. Several values for one entry are separate records, joined by “and”; a condition that tells them apart may be missing. Equal entries are not always repeated. Unmarked numbers belong to inactive results. Activity calls are given as the source filed them.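 The calls were made as follows: active = GFP response vs DMSO above 150% with enough events counted; inconclusive = fewer than 70 events counted for a yeast strain; inactive = the rest.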

The nature of the experiment: yeast TOR reporter LAP4-GFP retest – cell-based, third cherry pick, flow cytometry, confirmation (AID 504338).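 Also: ratio to plate DMSO wells so 100% equals DMSO level rather than 0%.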 The settings on record: S. cerevisiae LAP4-GFP strain, 3 h, at 10 µM, hits give high values. A digest of the protocol: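 Assay system – yeast LAP4-GFP strain · Buffer or medium – synthetic complete medium · Times – compound exposure for 3 h at 30 °C · Technique – flow cytometric GFP fluorescence · Evaluation – median GFP fluorescence as percent of plate DMSO-well average · Benchmarks – rapamycin 400 ng/mL as positive control, DMSO wells as reference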
As for `Oc1ccc(Cl)c2cccnc12`, the GFP response vs DMSO was 110%.
Take `O=C(O)c1ccc2cccc(O)c2n1`: the GFP response vs DMSO was 100%.
With `O=C(O)c1ccc(C=NNC(=O)c2cccc3ccccc23)cc1` the figure was 104%; with `COc1ccccc1Nc1nc(NCC(C)C)nc(N)c1[N+](=O)[O-]`, 104%.
With `COc1ccccc1Nc1nc(NCCC(C)C)nc(N)c1[N+](=O)[O-]` the figure was 100%; with `O=C(O)CCS(=O)(=O)c1nc(-c2cccs2)cc(C(F)(F)F)n1`, 115%; with `COc1ccc(N/C=C/C(=O)c2ccc(Cl)cc2)cc1`, 110%.
`C=CCNc1ncnc2ccc(Br)cc12`: the GFP response vs DMSO is 106%.
The same measure for `COc1cccc2c(Cl)c(CCCl)c(C)nc12`: 104%; for `Cc1cc(C)c2ccc(C(=O)O)nc2c1O`: 107%.
For the compound `Cc1ccc(-c2cc(C(F)F)nc(S(C)(=O)=O)n2)cc1`, the GFP response vs DMSO was 114%.
Regarding `COC(=O)c1cc(=O)c2cccc(OC)c2[nH]1`, the GFP response vs DMSO was 101%.
As for `Cc1nc2c(O)cccc2cc1CO`, the GFP response vs DMSO was 101%.
The same measure for `CS(=O)(=O)c1nc(-c2ccc(F)cc2)cc(C(F)(F)F)n1`: 144%; for `Nc1[nH]c(=O)nc(Nc2ccccc2)c1N=O`: 104%; for `Cc1cn2c(N)c(C=C3C=C(Cl)C(=O)C(Cl)=C3)c(=O)nc2s1`: 108%.
With `CC(=O)Nn1cnc2c(c1=O)C1(CCCCC1)Cc1ccccc1-2`, the GFP response vs DMSO is 106%.
As to `Cc1ccc(Nc2nc(N)[nH]c(=O)c2N=O)cc1`, the GFP response vs DMSO is 104%.
As for `COc1cc(OC)cc(C(=O)Nc2ccc(-c3nc4ccccc4o3)cc2)c1`, the GFP response vs DMSO is 106%.
With `C/C(=C\C(=O)c1ccc(Cl)cc1)Nc1ccc(Br)cc1`, the GFP response vs DMSO was 101%.
With `O=C(Nc1nc(-c2ccccn2)cs1)c1ccccc1-n1cnnn1`, the GFP response vs DMSO is 94.4%.
With `Brc1ccc2ncnc(NCc3ccccc3)c2c1` the figure was 107%; with `CC(=O)Nn1cnc2c(c1=O)C1(CCCC1)Cc1ccccc1-2`, 103%.
With `CC1=NNC(=O)/C1=C\c1cn(-c2ccccc2)nc1-c1ccc(F)cc1` the figure was 179% (active); with `CCN(CC)c1ncnc2ccc(Br)cc12`, 101%; with `CNc1nc(N)c([N+](=O)[O-])c(Nc2cccc(Cl)c2)n1`, 131%.
The same measure for `COCCCNc1nc(N)c([N+](=O)[O-])c(Nc2ccccc2OC)n1`: 106%; for `CCc1sc(C(=O)Nc2nc(-c3ccccn3)cs2)cc1C`: 189% (active).
In the case of `CNc1nc(N)c([N+](=O)[O-])c(Nc2ccccc2OC)n1`, the GFP response vs DMSO was 111%.
For the compound `COc1ccc(OC)c2c(=O)cc(C(=O)O)[nH]c12`, the GFP response vs DMSO was 104%.
The same measure for `Nc1cccc2c1C(=O)c1ccc(Cl)cc1C2=O`: 100%; for `Cc1nc(Nc2ccc(Br)cc2Br)c([N+](=O)[O-])c(=O)[nH]1`: 106%; for `CS(=O)(=O)Oc1ccc(Br)c2cccnc12`: 104%.
As to `CC(=O)C(Cl)C(=O)Nc1ccccc1` (centres undefined), the GFP response vs DMSO was 124%.
Turning to `C[n+]1cccc2c(Br)ccc([O-])c21`, the GFP response vs DMSO is 104%.
For `CCN(CC)C(=O)Oc1ccnc2cc(Cl)ccc12`, the GFP response vs DMSO is 101%.
The same measure for `OCc1ccnc2c(O)cccc12`: 101%.
In the case of `COc1ccc(-c2cc(C(F)(F)F)nc(S(C)(=O)=O)n2)cc1OC`, the GFP response vs DMSO is 107% and 110%.
As to `Nc1c(O)ccc2c1C(=O)c1ccccc1C2=O`, the GFP response vs DMSO is 101%.

The values above are taken from PubChem BioAssay AID504338 (NMMLSC, 2011).
